Data published in PMC12024519 (Science Advances, 2025).

Experiments:
[1] = system: BRD9 interaction with AKT1; test: co-immunoprecipitation of BRD9 and AKT1 in MDA-MB-231 cells; format: cell-based; settings: 0.1 μM, 16 hours
Procedure, shortened: (§1)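 Cells grown in DMEM with 10% FBS, penicillin/streptomycin, at 37°C and 5% CO2; HEK293T transfected with Lipofectamine/Plus. Cells rinsed in ice-cold PBS and lysed in Triton buffer (40 mM Hepes pH 7.4, 150 mM NaCl, 1% Triton X-100) or EBC buffer (50 mM Tris pH 7.5, 0.5% NP-40) with protease/phosphatase inhibitors. 1000–3000 μg lysate incubated with agarose-conjugated antibody 3–4 h at 4°C; beads washed five times in NETN; SDS-PAGE immunoblot.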

SMARCA2/4 = test: immunoblot of SMARCA2/4 depletion; format: cell-based; settings: 0.1 μM, 16 hours, MDA-MB-231
Procedure, shortened: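 Cells grown at 37°C, 5% CO2 with 10% FBS: MDA-MB-231 and MCF-7 in DMEM, BT-549 and T-47D in RPMI 1640. After washing in ice-cold PBS, cells were lysed in Triton (pH 7.4) or EBC (pH 7.5) buffer with protease and phosphatase inhibitors. Equal protein was resolved by SDS-PAGE, transferred to PVDF and probed with primary antibodies at 1:1000–1:10,000 in TBST/5% milk.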

H3K27me3 = test: immunoblot of H3K27me3; format: cell-based
AKT [2] = test: immunoblot of AKT phosphorylation in HEK293T cells; format: cell-based, Human; settings: 0.1 μM, 0-6 h
BRD9-BD = test: in vitro biotin-peptide pull-down with GST-BRD9-BD; format: binding; settings: immunoblot; for relative affinity of BRD9-BD for R391me2s vs H4R3me2s: biotin-labeled peptides, pull-down with GST-BRD9-BD
Tudor domain of SMN = test: biotin-peptide pull-down with GST-SMN-Tudor; format: binding; settings: compared to BRD9-BD, immunoblot
Tudor domain of SND1 = test: biotin-peptide pull-down with GST-SND1-Tudor; format: binding; settings: compared to BRD9-BD, immunoblot
BRD9-3Mut = test: biotin-peptide pull-down with Myc-BRD9-3Mut; format: binding; settings: Myc-BRD9-3Mut from HEK293T WCL; immunoblot
MDA-MB-231 cells [3] = test: RNA-seq of treated MDA-MB-231 cells; format: cell-based, human; settings: for shared down-regulated genes (I-BRD9 and ipatasertib) / shared up-regulated genes (I-BRD9 and ipatasertib): 5 μM I-BRD9 or 1 μM ipatasertib, Q value < 0.05; for hallmark gene sets significantly enriched among the 186 shared genes: MSigDB, genes shared by I-BRD9 and ipatasertib; for common down-regulated genes significantly marked by H3K27me3: of 116 genes common to I-BRD9 and ipatasertib, epidecodeR
MDA-MB-231 cells [4] = test: RT-qPCR of select common genes in MDA-MB-231 cells; format: cell-based; settings: n = 3 biological replicates
[5] = system: BRD9 and AKT1 interaction; test: co-immunoprecipitation of Myc-BRD9 and HA-AKT1 in HEK293T cells; format: cell-based, Human; settings: 5 μM, 24 hours
AKT [6] = test: immunoblot of AKT activation; format: cell-based; settings: 5 μM I-BRD9, MDA-MB-231, indicated times
Procedure, shortened: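 MDA-MB-231 cells kept in DMEM with 10% FBS, penicillin/streptomycin, 37°C, 5% CO2. After treatment, cells washed with ice-cold PBS and lysed in Triton or EBC buffer containing protease/phosphatase inhibitors. Protein quantified by Bio-Rad assay; equal lysate amounts run on SDS-PAGE and transferred to PVDF. Blots probed with pT308-AKT, pS473-AKT, pan-AKT, pGSK-3β and GSK-3β antibodies diluted 1:1000–1:10,000 in TBST/5% milk.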

AKT1 PH and KD domains = test: interaction of AKT1 PH and KD domains in HEK293T cells; format: cell-based, Human; settings: 5 μM I-BRD9, 16 h
EZH2 = test: AKT-mediated phosphorylation of EZH2, phospho-AKT substrate antibody; format: cell-based, Human; settings: 5 μM I-BRD9, 16 h, HEK293T transfected with HA-EZH2
Procedure, shortened: as §1

**Q.** With `Cc1ncsc1-c1ccc([C@H](C)NC(=O)[C@@H]2C[C@@H](O)CN2C(=O)[C@@H](NC(=O)CN2CCN(c3cc(-c4ccccc4O)nnc3N)CC2)C(C)(C)C)cc1` [AU-15330] as the compound, how does the “effect on BRD9 interaction with AKT1” value [1] read?
**A.** minimal effects on BRD9 interaction with AKT1

**Q.** And the “depletion of SMARCA2/4” value (SMARCA2/4)?
**A.** depletion of SMARCA2/4

**Q.** What about the “H3K27me3, AU-15330” value (H3K27me3; 0.1 μM, 0-6 h, HEK293T) of the same compound?
**A.** minor effects

**Q.** And the “AKT phosphorylation, AU-15330” value (AKT [2])?
**A.** minor effects

**Q.** With `O=c1cc(N2CCOCC2)oc2c(-c3ccccc3)cccc12` [LY294002] as the compound, how does the “H3K27me3 level, LY294002” value (H3K27me3; 0, 10, 20 μM, 16 h, MDA-MB-231) read?
**A.** elevated

**Q.** `Nc1cc(C(F)(F)F)c(-c2cc(N3CCOCC3)nc(N3CCOCC3)n2)cn1` [BKM120] was tested. Which “H3K27me3 level, BKM120” value (H3K27me3; 0, 1, 5 μM, 16 h, MDA-MB-231) did it give?
**A.** elevated

**Q.** “H4R3me2s: Biotin-H4R3me2s peptide, ANASPEC AS-65424” was tested. Which “relative affinity of BRD9-BD for R391me2s vs H4R3me2s” value (BRD9-BD) did it give?
**A.** greater affinity for R391me2s than H4R3me2s

**Q.** Which results are given for “Biotin-Ahx-GLLKKDPKQ(Rme2s)LGGGSEDA [R391me2s]”?
**A.** relative affinity of BRD9-BD for R391me2s vs H4R3me2s (BRD9-BD): greater affinity for R391me2s than H4R3me2s; binding of Tudor domain of SMN to R391me2s (Tudor domain of SMN): much weaker or no binding; binding of Tudor domain of SND1 to R391me2s (Tudor domain of SND1): much weaker or no binding; binding of BRD9-3Mut to AKT1-R391me2s peptide (BRD9-3Mut): incapable of binding

**Q.** What does the source list for `CC(C)NC[C@@H](C(=O)N1CCN(c2ncnc3c2[C@H](C)C[C@H]3O)CC1)c1ccc(Cl)cc1` [ipatasertib]?
**A.** H3K27me3 level, ipatasertib (H3K27me3; 0, 1, 5 μM, 16 h, MDA-MB-231): elevated; share of AKT-down-regulated genes that are common with I-BRD9 (MDA-MB-231 cells [3]; 1 μM ipatasertib, 16 hours): 59%; share of AKT-up-regulated genes that are common with I-BRD9 (MDA-MB-231 cells [3]; 1 μM ipatasertib, 16 hours): 32%; shared down-regulated genes (I-BRD9 and ipatasertib) (MDA-MB-231 cells [3]; 16 hours): 116 genes; shared up-regulated genes (I-BRD9 and ipatasertib) (MDA-MB-231 cells [3]; 16 hours): 70 genes; hallmark gene sets significantly enriched among the 186 shared genes (MDA-MB-231 cells [3]): Nine; common down-regulated genes significantly marked by H3K27me3 (MDA-MB-231 cells [3]): Seventy-five; mRNA of shared genes in hallmark pathways, ipatasertib (MDA-MB-231 cells [4]; 1 μM ipatasertib, 16 hours): transcriptionally repressed

**Q.** How did the “effect on AKT1-R391me2s peptide binding of BRD9-BD in vitro” value (BRD9-BD; 5 μM I-BRD9, pull-down) turn out when `CCn1cc(-c2cccc(C(F)(F)F)c2)c2sc(C(=N)NC3CCS(=O)(=O)CC3)cc2c1=O` [I-BRD9] was run?
**A.** blocked the AKT1-R391me2s peptide binding of BRD9-BD in vitro

**Q.** What about the “effect on BRD9 and AKT1 interaction in cells” value [5] of the same compound?
**A.** markedly impaired BRD9 and AKT1 interaction in cells

**Q.** What about the “AKT activation, I-BRD9” value (AKT [6]) of the same compound?
**A.** diminished AKT activation in a time-dependent manner

**Q.** What about the “interaction between PH and KD domains, I-BRD9” value (AKT1 PH and KD domains) of the same compound?
**A.** enhance the interaction between the PH and KD domains

**Q.** And the “H3K27me3, I-BRD9 combined with AKT1 depletion” value (H3K27me3; 5 μM I-BRD9, 16 h, AKT1-depleted MDA-MB-231)?
**A.** did not further induce H3K27me3

**Q.** What about the “H3K27me3 induction by I-BRD9 upon overexpression of myr-AKT1” value (H3K27me3; 5 μM I-BRD9, 16 h, MDA-MB-231 stably expressing Myr-AKT1 (fig. S6J)) of the same compound?
**A.** largely suppressed H3K27me3 induction

**Q.** What about the “H3K27me3 signal, I-BRD9” value (H3K27me3; MDA-MB-231 (Fig. 5D) and MDA-MB-436 (0, 1, 5 μM, fig. S6C), 16 h) of the same compound?
**A.** markedly enhanced H3K27me3 signal

**Q.** And the “AKT-mediated phosphorylation of EZH2” value (EZH2)?
**A.** largely blocked AKT-mediated phosphorylation of EZH2

**Q.** And the “shared down-regulated genes (I-BRD9 and ipatasertib)” value (MDA-MB-231 cells [3]; 16 hours)?
**A.** 116 genes

**Q.** And the “shared up-regulated genes (I-BRD9 and ipatasertib)” value (MDA-MB-231 cells [3]; 16 hours)?
**A.** 70 genes

**Q.** And the “hallmark gene sets significantly enriched among the 186 shared genes” value (MDA-MB-231 cells [3])?
**A.** Nine

**Q.** What about the “common down-regulated genes significantly marked by H3K27me3” value (MDA-MB-231 cells [3]) of the same compound?
**A.** Seventy-five

**Q.** And the “mRNA of shared genes in hallmark pathways, I-BRD9” value (MDA-MB-231 cells [4]; 5 μM I-BRD9, 16 hours)?
**A.** transcriptionally repressed

**Q.** `CC[C@H](C)n1cc(C)c2c(C(=O)NCc3c(C)cc(C)[nH]c3=O)cc(-c3ccc(N4CCNCC4)nc3)cc21` [GSK126] was tested. Which “effect on H3K27me3 elevation caused by loss of BRD9” value (H3K27me3; 5 μM GSK126, 16 h, MDA-MB-231, sgBRD9) did it give?
**A.** completely blocked

**Q.** And the “effect on I-BRD9-enhanced H3K27me3” value (H3K27me3; GSK126 with I-BRD9, 16 h, MDA-MB-231 (fig. S6D))?
**A.** suppressed

**Q.** What about the “transcription of common genes of BRD9 and AKT” value (MDA-MB-231 cells [4]; 5 μM GSK126, 48 hours) of the same compound?
**A.** increased the transcription of common genes of BRD9 and AKT
